≈ marks a conversion by molar mass, not a printed value.
Legend:
Type in all cases: functional
[1] = tested on: Bacteroides thetaiotaomicron; assay: Antimicrobial activity against Bacteroides thetaiotaomicron under anaerobic conditions after 44 hrs by CLSI-M11-47 protocol based agar dilution method
Outline: (§1)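 Reference agar dilution per CLSI M11-A7 with plates made on test day. Clinical isolates were stored at −70°C in 20% skim milk, subcultured twice, and 48-h cell paste was suspended in brucella broth to 0.5 McFarland. About 10^5 CFU/spot was applied with a Steers replicator. Plates were incubated 44 h at 37°C anaerobically. MIC was the lowest concentration giving complete inhibition or marked growth reduction versus the drug-free control.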

[2] = tested on: Clostridium celerecrescens; assay: Antimicrobial activity against Clostridium celerecrescens under anaerobic conditions after 44 hrs by CLSI-M11-47 protocol based agar dilution method; conditions: Lacrimispora celerecrescens; outline: as §1
Eubacterium limosum = assay: Antimicrobial activity against Eubacterium limosum under anaerobic conditions after 44 hrs by CLSI-M11-47 protocol based agar dilution method; outline: as §1
Clostridium baratii = assay: Antimicrobial activity against Clostridium baratii under anaerobic conditions after 44 hrs by CLSI-M11-47 protocol based agar dilution method
[3] = tested on: Lacticaseibacillus rhamnosus; assay: Antimicrobial activity against Lactobacillus rhamnosus under anaerobic conditions after 44 hrs by CLSI-M11-47 protocol based agar dilution method
Outline: (§2)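 Clinical isolates were stored at −70°C in 20% skim milk and identified phenotypically or by partial 16S rRNA sequencing. Each strain was subcultured twice from frozen stock. Cell paste from 48-h cultures was suspended in brucella broth to a 0.5 McFarland standard. About 10^5 CFU per spot were applied by Steers replicator to agar dilution plates prepared on the day of testing. Plates were incubated 44 h at 37°C in an anaerobic chamber. MIC was taken as the lowest concentration giving complete inhibition or marked reduction of growth versus the drug-free control.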

Clostridium tertium = assay: Antimicrobial activity against Clostridium tertium under anaerobic conditions after 44 hrs by CLSI-M11-47 protocol based agar dilution method; outline: as §1
Eggerthella lenta = assay: Antimicrobial activity against Eggerthella lenta under anaerobic conditions after 44 hrs by CLSI-M11-47 protocol based agar dilution method; outline: as §1
Prevotella bergensis = assay: Antimicrobial activity against Prevotella bergensis under anaerobic conditions after 44 hrs by CLSI-M11-47 protocol based agar dilution method; conditions: Hallella bergensis; outline: as §2
Atopobium parvulum = assay: Antimicrobial activity against Atopobium parvulum under anaerobic conditions after 44 hrs by CLSI-M11-47 protocol based agar dilution method; conditions: Lancefieldella parvula; outline: as §1
Actinomyces turicensis = assay: Antimicrobial activity against Actinomyces turicensis under anaerobic conditions after 44 hrs by CLSI-M11-47 protocol based agar dilution method; conditions: Schaalia turicensis; outline: as §1
Fusobacterium mortiferum = assay: Antimicrobial activity against Fusobacterium mortiferum under anaerobic conditions after 44 hrs by CLSI-M11-47 protocol based agar dilution method; outline: as §1
Clostridioides difficile = assay: Antimicrobial activity against Clostridium difficile under anaerobic conditions after 44 hrs by CLSI-M11-47 protocol based agar dilution method; outline: as §1
Clostridium cadaveris = assay: Antimicrobial activity against Clostridium cadaveris under anaerobic conditions after 44 hrs by CLSI-M11-47 protocol based agar dilution method; outline: as §1
Schaalia meyeri = assay: Antimicrobial activity against Actinomyces meyeri under anaerobic conditions after 44 hrs by CLSI-M11-47 protocol based agar dilution method; outline: as §1
Clostridium bolteae = assay: Antimicrobial activity against Clostridium bolteae under anaerobic conditions after 44 hrs by CLSI-M11-47 protocol based agar dilution method; conditions: Enterocloster bolteae; outline: as §1
Bacteroides fragilis = assay: Antimicrobial activity against Bacteroides fragilis under anaerobic conditions after 44 hrs by CLSI-M11-47 protocol based agar dilution method; outline: as §1
Anaerococcus tetradius = assay: Antimicrobial activity against Anaerococcus tetradius under anaerobic conditions after 44 hrs by CLSI-M11-47 protocol based agar dilution method; outline: as §1
Mogibacterium timidum = assay: Antimicrobial activity against Mogibacterium timidum under anaerobic conditions after 44 hrs by CLSI-M11-47 protocol based agar dilution method; outline: as §2
Hoylesella loescheii = assay: Antimicrobial activity against Prevotella loescheii under anaerobic conditions after 44 hrs by CLSI-M11-47 protocol based agar dilution method; outline: as §2
Phocaeicola vulgatus = assay: Antimicrobial activity against Bacteroides vulgatus under anaerobic conditions after 44 hrs by CLSI-M11-47 protocol based agar dilution method; outline: as §1
Prevotella disiens = assay: Antimicrobial activity against Prevotella disiens under anaerobic conditions after 44 hrs by CLSI-M11-47 protocol based agar dilution method; outline: as §2

`CCC[C@@H]1C[C@@H](C(=O)N[C@@H]([C@H]2O[C@H](SC)[C@H](O)[C@@H](O)[C@H]2O)[C@H](C)Cl)N(C)C1` [CLINDAMYCIN] gave an MIC50 [1] of 4 µg/mL (≈ 9.41 µM), an MIC90 [1] of 128 µg/mL (≈ 301 µM) and an MIC50 [2] of 2 µg/mL (≈ 4.71 µM). The MIC90 [2] was 128 µg/mL (≈ 301 µM), the MIC50 (Eubacterium limosum) was 0.06 µg/mL (≈ 0.141 µM) and the MIC90 (Eubacterium limosum) was 2 µg/mL (≈ 4.71 µM). For the same molecule, the MIC50 (Clostridium baratii) was 2 µg/mL (≈ 4.71 µM), the MIC90 (Clostridium baratii) was 128 µg/mL (≈ 301 µM) and the MIC50 [3] was 1 µg/mL (≈ 2.35 µM). For the same molecule, the MIC90 [3] was 2 µg/mL (≈ 4.71 µM), the MIC50 (Clostridium tertium) was 2 µg/mL (≈ 4.71 µM) and the MIC90 (Clostridium tertium) was 128 µg/mL (≈ 301 µM). For the same molecule, the MIC50 (Eggerthella lenta) was 0.5 µg/mL (≈ 1.18 µM), the MIC90 (Eggerthella lenta) was 2 µg/mL (≈ 4.71 µM) and the MIC50 (Prevotella bergensis) was ≤ 0.03 µg/mL. For the same molecule, the MIC90 (Prevotella bergensis) was 128 µg/mL (≈ 301 µM), the MIC50 (Atopobium parvulum) was 0.06 µg/mL (≈ 0.141 µM) and the MIC90 (Atopobium parvulum) was 2 µg/mL (≈ 4.71 µM). It also gave an MIC50 (Actinomyces turicensis) of 0.06 µg/mL (≈ 0.141 µM), an MIC90 (Actinomyces turicensis) of 128 µg/mL (≈ 301 µM) and an MIC50 (Fusobacterium mortiferum) of 0.06 µg/mL (≈ 0.141 µM). The MIC90 (Fusobacterium mortiferum) was 1 µg/mL (≈ 2.35 µM), the MIC50 (Clostridioides difficile) was 2 µg/mL (≈ 4.71 µM) and the MIC90 (Clostridioides difficile) was 128 µg/mL (≈ 301 µM). It also gave an MIC50 (Clostridium cadaveris) of 2 µg/mL (≈ 4.71 µM), an MIC90 (Clostridium cadaveris) of 128 µg/mL (≈ 301 µM) and an MIC50 (Schaalia meyeri) of 0.06 µg/mL (≈ 0.141 µM). It also gave an MIC90 (Schaalia meyeri) of 128 µg/mL (≈ 301 µM), an MIC50 (Clostridium bolteae) of 0.5 µg/mL (≈ 1.18 µM) and an MIC90 (Clostridium bolteae) of 2 µg/mL (≈ 4.71 µM). For the same molecule, the MIC50 (Bacteroides fragilis) was 1 µg/mL (≈ 2.35 µM), the MIC90 (Bacteroides fragilis) was 128 µg/mL (≈ 301 µM) and the MIC50 (Anaerococcus tetradius) was 0.5 µg/mL (≈ 1.18 µM). It also gave an MIC90 (Anaerococcus tetradius) of 128 µg/mL (≈ 301 µM), an MIC50 (Mogibacterium timidum) of 0.06 µg/mL (≈ 0.141 µM) and an MIC90 (Mogibacterium timidum) of 2 µg/mL (≈ 4.71 µM). For the same molecule, the MIC50 (Hoylesella loescheii) was ≤ 0.03 µg/mL, the MIC90 (Hoylesella loescheii) was 128 µg/mL (≈ 301 µM) and the MIC50 (Phocaeicola vulgatus) was 4 µg/mL (≈ 9.41 µM). For the same molecule, the MIC90 (Phocaeicola vulgatus) was > 128 µg/mL, the MIC50 (Prevotella disiens) was ≤ 0.03 µg/mL and the MIC90 (Prevotella disiens) was 128 µg/mL (≈ 301 µM).
For `Cc1ncc([N+](=O)[O-])n1CCO` [METRONIDAZOLE], the MIC50 [1] was 1 µg/mL (≈ 5.84 µM), the MIC90 [1] was 1 µg/mL (≈ 5.84 µM) and the MIC50 [2] was 0.5 µg/mL (≈ 2.92 µM). The MIC90 [2] was 4 µg/mL (≈ 23.4 µM), the MIC50 (Eubacterium limosum) was 0.5 µg/mL (≈ 2.92 µM) and the MIC90 (Eubacterium limosum) was 1 µg/mL (≈ 5.84 µM). The MIC50 (Clostridium baratii) was 0.5 µg/mL (≈ 2.92 µM), the MIC90 (Clostridium baratii) was 4 µg/mL (≈ 23.4 µM) and the MIC50 [3] was > 64 µg/mL. The MIC90 [3] was > 64 µg/mL, the MIC50 (Clostridium tertium) was 0.5 µg/mL (≈ 2.92 µM) and the MIC90 (Clostridium tertium) was 4 µg/mL (≈ 23.4 µM). It also gave an MIC50 (Eggerthella lenta) of 1 µg/mL (≈ 5.84 µM), an MIC90 (Eggerthella lenta) of 1 µg/mL (≈ 5.84 µM) and an MIC50 (Prevotella bergensis) of 0.5 µg/mL (≈ 2.92 µM). It also gave an MIC90 (Prevotella bergensis) of 2 µg/mL (≈ 11.7 µM), an MIC50 (Atopobium parvulum) of 0.5 µg/mL (≈ 2.92 µM) and an MIC90 (Atopobium parvulum) of 1 µg/mL (≈ 5.84 µM). The MIC50 (Actinomyces turicensis) was > 32 µg/mL, the MIC90 (Actinomyces turicensis) was > 32 µg/mL and the MIC50 (Fusobacterium mortiferum) was 0.5 µg/mL (≈ 2.92 µM). The MIC90 (Fusobacterium mortiferum) was 1 µg/mL (≈ 5.84 µM), the MIC50 (Clostridioides difficile) was 0.5 µg/mL (≈ 2.92 µM) and the MIC90 (Clostridioides difficile) was 4 µg/mL (≈ 23.4 µM). For the same molecule, the MIC50 (Clostridium cadaveris) was 0.5 µg/mL (≈ 2.92 µM), the MIC90 (Clostridium cadaveris) was 4 µg/mL (≈ 23.4 µM) and the MIC50 (Schaalia meyeri) was > 32 µg/mL. The MIC90 (Schaalia meyeri) was > 32 µg/mL, the MIC50 (Clostridium bolteae) was 0.06 µg/mL (≈ 0.351 µM) and the MIC90 (Clostridium bolteae) was 0.25 µg/mL (≈ 1.46 µM). For the same molecule, the MIC50 (Bacteroides fragilis) was 1 µg/mL (≈ 5.84 µM), the MIC90 (Bacteroides fragilis) was 2 µg/mL (≈ 11.7 µM) and the MIC50 (Anaerococcus tetradius) was 1 µg/mL (≈ 5.84 µM). The MIC90 (Anaerococcus tetradius) was 2 µg/mL (≈ 11.7 µM), the MIC50 (Mogibacterium timidum) was 0.5 µg/mL (≈ 2.92 µM) and the MIC90 (Mogibacterium timidum) was 1 µg/mL (≈ 5.84 µM). It also gave an MIC50 (Hoylesella loescheii) of 0.5 µg/mL (≈ 2.92 µM), an MIC90 (Hoylesella loescheii) of 2 µg/mL (≈ 11.7 µM) and an MIC50 (Phocaeicola vulgatus) of 1 µg/mL (≈ 5.84 µM). It also gave an MIC90 (Phocaeicola vulgatus) of 2 µg/mL (≈ 11.7 µM), an MIC50 (Prevotella disiens) of 0.5 µg/mL (≈ 2.92 µM) and an MIC90 (Prevotella disiens) of 2 µg/mL (≈ 11.7 µM).

Reference: ChEMBL document CHEMBL1255409, “In vitro activity of ceftaroline against 623 diverse strains of anaerobic bacteria” (2010)
